{"source": "ChEMBL document CHEMBL4145640", "about": "“De Novo Design, Synthesis, and Biological Evaluation of 3,4-Disubstituted Pyrrolidine Sulfonamides as Potent and Selective Glycine Transporter 1 Competitive Inhibitors” (J Med Chem, 2018)", "key": {"Mus musculus": {"system": "Mus musculus", "test": "Inhibition of L687,414-induced hyperactivity in mouse at 1 mg/kg, ip dosed before test", "type": "functional"}, "[1]": {"test": "Stability in pH 7 buffer at 1 mg assessed as compound hydrolysis after several days at room temperature by LC/MS analysis", "type": "physicochemical"}, "MDR1 (P-gp)": {"system": "MDR1 (P-gp)", "test": "Efflux ratio in MDCK2-MDR1 cells at 1 uM incubated for 1 hr by LC-MS/MS method", "type": "ADME, cell-based, Canis lupus familiaris", "conditions": "dog, MDCK-MDR1", "method_in_brief": "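MDCK II cells transfected with MDR1 (human P-gp, lowered canine P-gp) seeded on transwell inserts at 300,000 cells/cm2, media changed day 2, assayed day 4 or 5. Dosed apical or basolateral at 1 µM final (1 mM DMSO stock, 0.1% DMSO) in HBSS + glucose, duplicate, 37 °C for 1 h. Receiver and donor sampled, LC-MS/MS with buspirone internal standard; Papp from ΔQ/Δt·1/(A·C0).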"}, "[2]": {"biological_target": "T1, Sodium- and chloride-dependent glycine transporter 1 (Homo sapiens, UniProt P48067)", "T1 sequence (P48067 whole entry)": "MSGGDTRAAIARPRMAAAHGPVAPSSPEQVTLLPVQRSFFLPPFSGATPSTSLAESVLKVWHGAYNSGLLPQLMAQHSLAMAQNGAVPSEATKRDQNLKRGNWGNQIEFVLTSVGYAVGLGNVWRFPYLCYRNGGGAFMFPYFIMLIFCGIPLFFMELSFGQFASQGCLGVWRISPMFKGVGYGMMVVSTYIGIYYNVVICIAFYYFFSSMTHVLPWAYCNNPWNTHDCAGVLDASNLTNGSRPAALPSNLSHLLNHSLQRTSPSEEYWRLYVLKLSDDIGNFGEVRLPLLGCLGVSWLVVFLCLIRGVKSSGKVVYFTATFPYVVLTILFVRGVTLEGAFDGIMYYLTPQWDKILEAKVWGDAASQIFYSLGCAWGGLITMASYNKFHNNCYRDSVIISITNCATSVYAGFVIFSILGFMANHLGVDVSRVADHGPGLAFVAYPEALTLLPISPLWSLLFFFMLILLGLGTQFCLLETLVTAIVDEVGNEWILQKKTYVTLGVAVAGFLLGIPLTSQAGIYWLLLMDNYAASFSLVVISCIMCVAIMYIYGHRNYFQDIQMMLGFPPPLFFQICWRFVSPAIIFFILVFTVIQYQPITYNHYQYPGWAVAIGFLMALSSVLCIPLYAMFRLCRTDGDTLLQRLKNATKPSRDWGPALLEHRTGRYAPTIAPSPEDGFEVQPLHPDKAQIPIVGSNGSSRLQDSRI", "test": "Inhibition of [3H]N-Methyl-SSR504734 binding to human recombinant GlyT1c expressed in CHO cell membranes incubated for 1 hr by liquid scintillation spectrometry"}, "[3]": {"test": "Unbound intrinsic clearance in rat liver microsomes at 0.5 uM incubated for 4 hrs by equilibrium dialysis and LC-MS/MS method", "type": "ADME, microsome"}, "Salmonella typhimurium [4]": {"system": "Salmonella typhimurium", "test": "Genotoxicity in Salmonella typhimurium TA100 assessed as induction of mutagenicity by measuring revertant colonies at 0.3 to 1000 ug/well incubated for 48 hrs in presence of liver S9 fraction by mini Ames test", "type": "toxicity, organism-based", "conditions": "salmonella enterica subsp. enterica serovar typhimurium, s9, 48 h"}, "Salmonella typhimurium [5]": {"system": "Salmonella typhimurium", "test": "Genotoxicity in Salmonella typhimurium TA98 assessed as induction of mutagenicity by measuring revertant colonies at 0.3 to 1000 ug/well incubated for 48 hrs in presence of liver S9 fraction by mini Ames test", "type": "toxicity, organism-based", "conditions": "salmonella enterica subsp. enterica serovar typhimurium, s9, 48 h"}, "[6]": {"test": "Unbound intrinsic clearance in human liver microsomes at 0.5 uM incubated for 4 hrs by equilibrium dialysis and LC-MS/MS method", "type": "ADME, microsome"}, "[7]": {"test": "Ratio of free drug level in brain to plasma in rat", "type": "ADME", "conditions": "read-out: BPR"}}, "data": [{"compound": "Cn1cnc(S(=O)(=O)N2C[C@H](Nc3ccc(F)c(OC(F)(F)F)c3)[C@@H](c3ccc(F)cc3)C2)c1", "values": [{"measurement": "inhibition in vivo at 1 mg/kg", "setting": "Mus musculus", "result": 100, "unit": "%"}]}, {"compound": "Cn1cnc(S(=O)(=O)N2C[C@H]([C@@H]3CCCO3)[C@@H](Nc3cccc(OC(F)(F)F)c3)C2)c1", "values": [{"measurement": "Stability", "setting": "[1]", "result": "Stable"}]}, {"compound": "Cn1cnc(S(=O)(=O)N2CC(Nc3ccccc3)C(c3ccccc3)C2)c1", "note": "(racemic)", "values": [{"measurement": "efflux ratio at 1 h, 1 µM", "setting": "MDR1 (P-gp)", "result": 0.9}, {"measurement": "Ki", "setting": "[2]", "result": 199, "unit": "nM"}, {"measurement": "CL free", "setting": "[3]", "result": 950, "unit": "mL/min/kg"}, {"measurement": "Activity", "setting": "Salmonella typhimurium [4]", "result": "Non-Toxic"}, {"measurement": "Activity", "setting": "Salmonella typhimurium [5]", "result": "Non-Toxic"}, {"measurement": "CL free", "setting": "[6]", "result": 250, "unit": "mL/min/kg"}]}, {"compound": "Cn1cnc(S(=O)(=O)N2CC(Nc3cccc(C(F)(F)F)c3)C(c3ccccc3)C2)c1", "note": "(racemic)", "values": [{"measurement": "Ki", "setting": "[2]", "result": 8, "unit": "nM"}, {"measurement": "Activity", "setting": "Salmonella typhimurium [4]", "result": "Non-Toxic"}, {"measurement": "Activity", "setting": "Salmonella typhimurium [5]", "result": "Non-Toxic"}]}, {"compound": "Cn1cnc(S(=O)(=O)N2CC(Nc3cncc(C(F)(F)F)c3)C(c3ccc(F)cc3)C2)c1", "note": "(racemic)", "values": [{"measurement": "Activity", "setting": "Salmonella typhimurium [4]", "result": "Non-Toxic"}, {"measurement": "Activity", "setting": "Salmonella typhimurium [5]", "result": "Non-Toxic"}]}, {"compound": "Cc1cccc(NC2CN(S(=O)(=O)c3cn(C)cn3)CC2c2ccccc2)c1", "note": "(racemic)", "values": [{"measurement": "efflux ratio at 1 h, 1 µM", "setting": "MDR1 (P-gp)", "result": 0.9}, {"measurement": "Ki", "setting": "[2]", "result": "17 to 18", "unit": "nM"}, {"measurement": "CL free", "setting": "[3]", "result": 1980, "unit": "mL/min/kg"}, {"measurement": "Activity", "setting": "Salmonella typhimurium [4]", "result": "Non-Toxic"}, {"measurement": "Activity", "setting": "Salmonella typhimurium [5]", "result": "Non-Toxic"}, {"measurement": "Kp uu", "setting": "[7]", "result": 0.6}, {"measurement": "CL free", "setting": "[6]", "result": 817, "unit": "mL/min/kg"}]}, {"compound": "Cn1cnc(S(=O)(=O)N2CC(Nc3cccc(Cl)c3)C(c3ccc(F)cc3)C2)c1", "note": "(racemic)", "values": [{"measurement": "efflux ratio at 1 h, 1 µM", "setting": "MDR1 (P-gp)", "result": 1.1}, {"measurement": "Ki", "setting": "[2]", "result": 3, "unit": "nM"}, {"measurement": "CL free", "setting": "[3]", "result": 5830, "unit": "mL/min/kg"}, {"measurement": "Activity", "setting": "Salmonella typhimurium [4]", "result": "Non-Toxic"}, {"measurement": "Activity", "setting": "Salmonella typhimurium [5]", "result": "Non-Toxic"}, {"measurement": "Kp uu", "setting": "[7]", "result": 1.7}, {"measurement": "CL free", "setting": "[6]", "result": 3380, "unit": "mL/min/kg"}]}, {"compound": "Cn1cnc(S(=O)(=O)N2CC(Nc3cccc(C(F)(F)F)c3)C(c3cccnc3)C2)c1", "note": "(racemic)", "values": [{"measurement": "Activity", "setting": "Salmonella typhimurium [4]", "result": "Non-Toxic"}, {"measurement": "Activity", "setting": "Salmonella typhimurium [5]", "result": "Non-Toxic"}]}, {"compound": "Cn1cnc(S(=O)(=O)N2CC(Nc3cccc(Cl)c3)C(c3cccc(F)c3)C2)c1", "note": "(racemic)", "values": [{"measurement": "efflux ratio at 1 h, 1 µM", "setting": "MDR1 (P-gp)", "result": 1}, {"measurement": "Ki", "setting": "[2]", "result": 42, "unit": "nM"}, {"measurement": "CL free", "setting": "[3]", "result": 4430, "unit": "mL/min/kg"}, {"measurement": "Activity", "setting": "Salmonella typhimurium [4]", "result": "Non-Toxic"}, {"measurement": "Activity", "setting": "Salmonella typhimurium [5]", "result": "Non-Toxic"}, {"measurement": "CL free", "setting": "[6]", "result": 1450, "unit": "mL/min/kg"}]}]}
